Test results as given in ChEMBL document CHEMBL3808334, “Synthesis and in vitro evaluation of novel triazine analogues as anticancer agents and their interaction studies with bovine serum albumin” (Eur J Med Chem, 2016).

Columns and labels:
Format in all cases: functional
[1] = Growth inhibition of human HCC2998 cells assessed as cell growth at 10^-6 M incubated for 48 hrs by sulforhodamine B assay; details: HCC 2998, 48 h, read-out: Activity
How it was run: (§1)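 Cells seeded at 5,000–40,000/well according to doubling time and preincubated 24 h at 37 °C, 5% CO2. Time-zero plates were TCA-fixed. DMSO concentrate was diluted in medium with 50 µg/ml gentamicin to give five concentrations (10-fold or ½ log steps), then exposed 48 h. Cells were TCA-fixed, stained with 0.4% SRB and read at 515 nm. Percent growth was taken against time-zero and control; GI50, TGI and LC50 derived.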

NCI-H23 [2] = experiment: Growth inhibition of human NCI-H23 cells assessed as cell growth at 10^-4 M incubated for 48 hrs by sulforhodamine B assay; details: NCI-H23, 48 h, read-out: Activity
NCI-H23 [3] = experiment: Growth inhibition of human NCI-H23 cells assessed as cell growth at 10 uM incubated for 48 hrs by sulforhodamine B assay; details: NCI-H23, 48 h, read-out: Activity
MDA-MB-468 = experiment: Growth inhibition of human MDA-MB-468 cells assessed as cell growth at 10^-7 M incubated for 48 hrs by sulforhodamine B assay; details: MDA-MB-468, 48 h, read-out: Activity
NCI-H522 = experiment: Growth inhibition of human NCI-H522 cells incubated for 48 hrs by sulforhodamine B assay; details: NCI-H522, 48 h
How it was run: (§2)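 Cells were plated at 5,000–40,000 per well according to doubling time and preincubated 24 h at 37 °C in 5% CO2; time-zero plates were then TCA-fixed. Five concentrations (10-fold or ½-log dilutions, DMSO stock) were incubated 48 h. Cells were TCA-fixed, stained with 0.4% SRB and read at 515 nm. GI50 was taken where [(Ti−Tz)/(C−Tz)]×100 = 50.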

NCI-H23 [4] = experiment: Growth inhibition of human NCI-H23 cells assessed as cell growth at 10^-6 M incubated for 48 hrs by sulforhodamine B assay; details: NCI-H23, 48 h, read-out: Activity
[5] = Growth inhibition of human HCT15 cells assessed as cell growth at 10^-4 M incubated for 48 hrs by sulforhodamine B assay; details: HCT-15, 48 h, read-out: Activity; how it was run: as §1
[6] = Growth inhibition of human HOP62 cells assessed as cell growth at 10^-4 M incubated for 48 hrs by sulforhodamine B assay; details: HOP-62, 48 h, read-out: Activity
CCRF-CEM = experiment: Growth inhibition of human CCRF-CEM cells assessed as cell growth at 10^-6 M incubated for 48 hrs by sulforhodamine B assay; details: read-out: Activity
How it was run: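 Leukemia line in the five-dose format: five concentrations from 10-fold or ½-log serial dilutions. Plated at 5,000–40,000 cells per well, preincubated 24 h, then compound added for 48 h at 37 °C, 5% CO₂. Sulforhodamine B absorbance read at 515 nm. Growth is computed against time-zero (Tz) and control (C) readings; GI₅₀ is where [(Ti−Tz)/(C−Tz)]×100 = 50.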

[7] = Growth inhibition of human OVCAR3 cells assessed as cell growth at 10^-4 M incubated for 48 hrs by sulforhodamine B assay; details: OVCAR-3, 48 h, read-out: Activity
[8] = Growth inhibition of human DU145 cells incubated for 48 hrs by sulforhodamine B assay; details: DU-145, 48 h; how it was run: as §1
NCI-H23 [9] = experiment: Growth inhibition of human NCI-H23 cells assessed as cell growth at 10^-8 M incubated for 48 hrs by sulforhodamine B assay; details: NCI-H23, 48 h, read-out: Activity
[10] = Growth inhibition of human MOLT4 cells incubated for 48 hrs by sulforhodamine B assay; details: MOLT-4, 48 h; how it was run: as §2
[11] = Growth inhibition of human RXF393 cells assessed as cell growth at 10^-6 M incubated for 48 hrs by sulforhodamine B assay; details: RXF 393, 48 h, read-out: Activity
NCI-H23 [12] = experiment: Growth inhibition of human NCI-H23 cells assessed as cell growth at 10^-7 M incubated for 48 hrs by sulforhodamine B assay; details: NCI-H23, 48 h, read-out: Activity
[13] = Growth inhibition of human COLO205 cells assessed as cell growth at 10 uM incubated for 48 hrs by sulforhodamine B assay; details: COLO 205, 48 h, read-out: Activity
How it was run: (§3)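 Primary screen at one dose (10 µM) across 60 human cancer cell lines. Readout was growth percent relative to untreated control and time-zero.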

[14] = Growth inhibition of human SF295 cells assessed as cell growth at 10^-8 M incubated for 48 hrs by sulforhodamine B assay; details: SF-295, 48 h, read-out: Activity
[15] = Growth inhibition of human SNB19 cells assessed as cell growth at 10 uM incubated for 48 hrs by sulforhodamine B assay; details: SNB-19, 48 h, read-out: Activity
U-251 = experiment: Growth inhibition of human U251 cells incubated for 48 hrs by sulforhodamine B assay; details: U-251, 48 h; how it was run: as §2
EKVX = experiment: Growth inhibition of human EKVX cells assessed as cell growth at 10 uM incubated for 48 hrs by sulforhodamine B assay; details: read-out: Activity; how it was run: as §3
[16] = Growth inhibition of human SF295 cells assessed as cell growth at 10^-4 M incubated for 48 hrs by sulforhodamine B assay; details: SF-295, 48 h, read-out: Activity
NCI-H460 = experiment: Growth inhibition of human NCI-H460 cells incubated for 48 hrs by sulforhodamine B assay; details: NCI-H460, 48 h; how it was run: as §2
[17] = Growth inhibition of human HCC2998 cells assessed as cell growth at 10 uM incubated for 48 hrs by sulforhodamine B assay; details: HCC 2998, 48 h, read-out: Activity; how it was run: as §3
SK-MEL-5 = experiment: Growth inhibition of human SK-MEL-5 cells assessed as cell growth at 10^-4 M incubated for 48 hrs by sulforhodamine B assay; details: SK-MEL-5, 48 h, read-out: Activity
SK-MEL-2 = experiment: Growth inhibition of human SK-MEL-2 cells assessed as cell growth at 10^-5 M incubated for 48 hrs by sulforhodamine B assay; details: SK-MEL-2, 48 h, read-out: Activity
[18] = Growth inhibition of human HCT116 cells assessed as cell growth at 10^-4 M incubated for 48 hrs by sulforhodamine B assay; details: HCT-116, 48 h, read-out: Activity; how it was run: as §1
M14 = experiment: Growth inhibition of human M14 cells assessed as cell growth at 10 uM incubated for 48 hrs by sulforhodamine B assay; details: M14, 48 h, read-out: Activity
[19] = read-out: LC50 (the source's name)
[20] = read-out: pLC50 (the source's name) (converted)

## Fc1ccc(-c2nc(Nc3ccc(-c4nc5ccccc5[nH]4)cc3)nc(N3CCOCC3)n2)cc1
[1]
  growth at 1 µM: 94%
NCI-H23 [2]
  growth at 100 µM: -15%
NCI-H23 [3]
  growth at 10 µM: 11.3%
MDA-MB-468
  growth at 0.1 µM: 106%
NCI-H522; read-out: GI50
  GI50: 2.36 µM
NCI-H522; [19]
  CC50: > 100 µM
NCI-H522; read-out: TGI
  TGI: 5.85 µM
NCI-H522; read-out: pGI50 (converted)
  GI50: 2.34 µM
NCI-H522; [20]
  CC50: > 100 µM
NCI-H522; read-out: pTGI (converted)
  TGI: 5.89 µM
NCI-H23 [4]
  growth at 1 µM: 85%
[5]
  growth at 100 µM: -13%
[6]
  growth at 100 µM: -33%
CCRF-CEM
  growth at 1 µM: 92%
[7]
  growth at 100 µM: -45%
[8]
  LC50 (50% net cell kill): > 100 µM
[8]; read-out: GI50
  GI50: 4.53 µM
[8]; read-out: TGI
  TGI: > 100 µM
[8]; read-out: pGI50 (converted)
  GI50: 4.57 µM
[8]; [20]
  CC50: > 100 µM
[8]; read-out: pTGI (converted)
  TGI: > 100 µM
NCI-H23 [9]
  growth at 0.01 µM: 94%
[10]; read-out: GI50
  GI50: 2.15 µM
[10]; [19]
  CC50: > 100 µM
[10]; read-out: TGI
  TGI: 6.13 µM
[10]; read-out: pGI50 (converted)
  GI50: 2.14 µM
[10]; [20]
  CC50: > 100 µM
[10]; read-out: pTGI (converted)
  TGI: 6.17 µM
[11]
  growth at 1 µM: 24%
NCI-H23 [12]
  growth at 0.1 µM: 91%
[13]
  growth at 10 µM: -43.7%
[14]
  growth at 0.01 µM: 93%
[15]
  growth at 10 µM: 17.5%
U-251; read-out: GI50
  GI50: 2.04 µM
U-251; [19]
  CC50: > 100 µM
U-251; read-out: TGI
  TGI: 13.6 µM
U-251; read-out: pGI50 (converted)
  GI50: 2.04 µM
U-251; [20]
  CC50: > 100 µM
U-251; read-out: pTGI (converted)
  TGI: 13.5 µM
EKVX
  growth at 10 µM: 7.91%
[16]
  growth at 100 µM: -35%
NCI-H460; read-out: GI50
  GI50: 2.48 µM
NCI-H460; [19]
  CC50: > 100 µM
NCI-H460; read-out: TGI
  TGI: 6.51 µM
NCI-H460; read-out: pGI50 (converted)
  GI50: 2.45 µM
NCI-H460; [20]
  CC50: > 100 µM
NCI-H460; read-out: pTGI (converted)
  TGI: 6.46 µM
[17]
  growth at 10 µM: -19.9%
SK-MEL-5
  growth at 100 µM: -90%
SK-MEL-2
  growth at 10 µM: -35%
[18]
  growth at 100 µM: -78%
M14
  growth at 10 µM: -7.64%
